Source: ChEMBL document CHEMBL3779892, “Increasing the binding affinity of VEGFR-2 inhibitors by extending their hydrophobic interaction with the active site: Design, synthesis and biological evaluation of 1-substituted-4-(4-methoxybenzyl)phthalazine derivatives” (Eur J Med Chem, 2016)

Columns and labels:
Format in all cases: functional
T47D = test: Growth inhibition of human T47D cells at 10 uM after 48 hrs by sulforhodamine B assay; details: read-out: GI
Procedure, shortened: (§1)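 NCI-60 panel, adherent cells grown in RPMI 1640 with 5% FBS and 2 mM L-glutamine, plated at 5000–40,000 cells/well and preincubated 24 h at 37 °C, 5% CO2. 10 µM final compound from DMSO stock, triplicate wells, 48 h. Fixed with cold TCA (10% final, 60 min, 4 °C) and stained with 0.4% SRB. Absorbance read at 515 nm; growth calculated against time-zero and control wells.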

MDA-MB-468 = test: Growth inhibition of human MDA-MB-468 cells at 10 uM after 48 hrs by sulforhodamine B assay; details: MDA-MB-468, 48 h, read-out: GI
Procedure, shortened: (§2)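 Run at NCI on the 60-line panel. Cells grown in RPMI 1640 with 5% FBS and 2 mM L-glutamine, plated at 5000–40,000 cells/well by doubling time, and held 24 h at 37 °C before dosing. Drug (DMSO stock) given at a single final 10 µM in triplicate wells for 48 h. Adherent cells fixed with cold TCA (10% final), suspension cells with 16% TCA. SRB stain read at 515 nm. Percent growth from Tz, C and Ti.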

MDA-MB-231 = test: Growth inhibition of human MDA-MB-231 cells at 10 uM after 48 hrs by sulforhodamine B assay; details: MDA-MB-231, 48 h, read-out: GI; procedure, shortened: as §2
CCRF-CEM = test: Growth inhibition of human CCRF-CEM cells at 10 uM after 48 hrs by sulforhodamine B assay; details: read-out: GI; procedure, shortened: as §2
K562 = test: Growth inhibition of human K562 cells at 10 uM after 48 hrs by sulforhodamine B assay; details: K562, 48 h, read-out: GI; procedure, shortened: as §2
[1] = Growth inhibition of human RPMI8226 cells at 10 uM after 48 hrs by sulforhodamine B assay; details: RPMI-8226, 48 h, read-out: GI; procedure, shortened: as §2
A549 = test: Growth inhibition of human A549 cells at 10 uM after 48 hrs by sulforhodamine B assay; details: A549, 48 h, read-out: GI; procedure, shortened: as §2
[2] = Growth inhibition of human HOP62 cells at 10 uM after 48 hrs by sulforhodamine B assay; details: HOP-62, 48 h, read-out: GI; procedure, shortened: as §2
NCI-H23 = test: Growth inhibition of human NCI-H23 cells at 10 uM after 48 hrs by sulforhodamine B assay; details: NCI-H23, 48 h, read-out: GI; procedure, shortened: as §2
NCI-H322M = test: Growth inhibition of human NCI-H322M cells at 10 uM after 48 hrs by sulforhodamine B assay; details: read-out: GI; procedure, shortened: as §2
NCI-H460 = test: Growth inhibition of human NCI-H460 cells at 10 uM after 48 hrs by sulforhodamine B assay; details: NCI-H460, 48 h, read-out: GI; procedure, shortened: as §2
NCI-H522 = test: Growth inhibition of human NCI-H522 cells at 10 uM after 48 hrs by sulforhodamine B assay; details: NCI-H522, 48 h, read-out: GI; procedure, shortened: as §2
HT-29 = test: Growth inhibition of human HT-29 cells at 10 uM after 48 hrs by sulforhodamine B assay; details: HT-29, 48 h, read-out: GI; procedure, shortened: as §2
KM12 = test: Growth inhibition of human KM12 cells at 10 uM after 48 hrs by sulforhodamine B assay; details: KM12, 48 h, read-out: GI; procedure, shortened: as §2
[3] = Growth inhibition of human SF295 cells at 10 uM after 48 hrs by sulforhodamine B assay; details: SF-295, 48 h, read-out: GI; procedure, shortened: as §2
[4] = Growth inhibition of human SF539 cells at 10 uM after 48 hrs by sulforhodamine B assay; details: SF-539, 48 h, read-out: GI; procedure, shortened: as §2
[5] = Growth inhibition of human SNB19 cells at 10 uM after 48 hrs by sulforhodamine B assay; details: SNB-19, 48 h, read-out: GI; procedure, shortened: as §2
[6] = Growth inhibition of human SNB75 cells at 10 uM after 48 hrs by sulforhodamine B assay; details: SNB-75, 48 h, read-out: GI; procedure, shortened: as §2
[7] = Growth inhibition of human LOXIMVI cells at 10 uM after 48 hrs by sulforhodamine B assay; details: LOX IMVI, read-out: GI; procedure, shortened: as §2
M14 = test: Growth inhibition of human M14 cells at 10 uM after 48 hrs by sulforhodamine B assay; details: M14, 48 h, read-out: GI; procedure, shortened: as §2
MDA-MB-435 = test: Growth inhibition of human MDA-MB-435 cells at 10 uM after 48 hrs by sulforhodamine B assay; details: MDA-MB-435, 48 h, read-out: GI; procedure, shortened: as §2
SK-MEL-28 = test: Growth inhibition of human SK-MEL-28 cells at 10 uM after 48 hrs by sulforhodamine B assay; details: SK-MEL-28, 48 h, read-out: GI; procedure, shortened: as §2
[8] = Growth inhibition of human UACC257 cells at 10 uM after 48 hrs by sulforhodamine B assay; details: UACC-257, 48 h, read-out: GI; procedure, shortened: as §1
[9] = Growth inhibition of human OVCAR4 cells at 10 uM after 48 hrs by sulforhodamine B assay; details: OVCAR-4, 48 h, read-out: GI; procedure, shortened: as §2
[10] = Growth inhibition of human OVCAR5 cells at 10 uM after 48 hrs by sulforhodamine B assay; details: OVCAR-5, 48 h, read-out: GI; procedure, shortened: as §2
[11] = Growth inhibition of human OVCAR8 cells at 10 uM after 48 hrs by sulforhodamine B assay; details: OVCAR-8, 48 h, read-out: GI; procedure, shortened: as §2
[12] = Growth inhibition of human NCI-ADR-RES cells at 10 uM after 48 hrs by sulforhodamine B assay; details: read-out: GI; procedure, shortened: as §2
A498 = test: Growth inhibition of human A498 cells at 10 uM after 48 hrs by sulforhodamine B assay; details: A498, 48 h, read-out: GI; procedure, shortened: as §2
[13] = Growth inhibition of human Caki1 cells at 10 uM after 48 hrs by sulforhodamine B assay; details: CAKI-1, 48 h, read-out: GI; procedure, shortened: as §2
SN12C = test: Growth inhibition of human SN12C cells at 10 uM after 48 hrs by sulforhodamine B assay; details: read-out: GI; procedure, shortened: as §2
[14] = Growth inhibition of human TK10 cells at 10 uM after 48 hrs by sulforhodamine B assay; details: TK-10, 48 h, read-out: GI; procedure, shortened: as §1
[15] = Growth inhibition of human UO31 cells at 10 uM after 48 hrs by sulforhodamine B assay; details: UO-31, 48 h, read-out: GI; procedure, shortened: as §1
[16] = Growth inhibition of human PC3 cells at 10 uM after 48 hrs by sulforhodamine B assay; details: PC-3, 48 h, read-out: GI; procedure, shortened: as §2
[17] = Growth inhibition of human DU145 cells at 10 uM after 48 hrs by sulforhodamine B assay; details: DU-145, 48 h, read-out: GI; procedure, shortened: as §2
MCF7 = test: Growth inhibition of human MCF7 cells at 10 uM after 48 hrs by sulforhodamine B assay; details: MCF7, 48 h, read-out: GI; procedure, shortened: as §2
[18] = Growth inhibition of human Hs 578T cells at 10 uM after 48 hrs by sulforhodamine B assay; details: read-out: GI; procedure, shortened: as §2

| SMILES | inhibition of growth at 10 µM (T47D) [%] | inhibition of growth at 10 µM (MDA-MB-468) [%] | inhibition of growth at 10 µM (MDA-MB-231) [%] | inhibition of growth at 10 µM (CCRF-CEM) [%] | inhibition of growth at 10 µM (K562) [%] | inhibition of growth at 10 µM [1] [%] | inhibition of growth at 10 µM (A549) [%] | inhibition of growth at 10 µM [2] [%] | inhibition of growth at 10 µM (NCI-H23) [%] | inhibition of growth at 10 µM (NCI-H322M) [%] | inhibition of growth at 10 µM (NCI-H460) [%] | inhibition of growth at 10 µM (NCI-H522) [%] | inhibition of growth at 10 µM (HT-29) [%] | inhibition of growth at 10 µM (KM12) [%] | inhibition of growth at 10 µM [3] [%] | inhibition of growth at 10 µM [4] [%] | inhibition of growth at 10 µM [5] [%] | inhibition of growth at 10 µM [6] [%] | inhibition of growth at 10 µM [7] [%] | inhibition of growth at 10 µM (M14) [%] | also measured |
| --- | --- | --- | --- | --- | --- | --- | --- | --- | --- | --- | --- | --- | --- | --- | --- | --- | --- | --- | --- | --- | --- |
| COc1ccc(Cc2nnc(Nc3ccc(NC(=O)Nc4ccccc4)cc3)c3ccccc23)cc1 | 41 | < 30 | 31 | 34 | < 30 | 46 | < 30 | < 30 | < 30 | < 30 | < 30 | 48 | < 30 | < 30 | < 30 | < 30 | < 30 | < 30 | < 30 | < 30 | inhibition of growth at 10 µM (MDA-MB-435): < 30%; inhibition of growth at 10 µM (SK-MEL-28): < 30%; inhibition of growth at 10 µM [8]: < 30%; inhibition of growth at 10 µM [9]: < 30%; inhibition of growth at 10 µM [10]: < 30%; inhibition of growth at 10 µM [11]: < 30%; inhibition of growth at 10 µM [12]: < 30%; inhibition of growth at 10 µM (A498): < 30%; inhibition of growth at 10 µM [13]: < 30%; inhibition of growth at 10 µM (SN12C): < 30%; inhibition of growth at 10 µM [14]: < 30%; inhibition of growth at 10 µM [15]: < 30%; inhibition of growth at 10 µM [16]: 30%; inhibition of growth at 10 µM [17]: < 30%; inhibition of growth at 10 µM (MCF7): < 30%; inhibition of growth at 10 µM [18]: 33% |
| COc1ccc(Cc2nnc(Nc3ccc(NC(=O)Nc4cccc(C(F)(F)F)c4)cc3)c3ccccc23)cc1 | < 30 | < 30 | < 30 | 35 | < 30 | 42 | 35 | < 30 | < 30 | < 30 | < 30 | 56 | < 30 | 36 | < 30 | < 30 | 30 | 31 | < 30 | 30 | inhibition of growth at 10 µM (MDA-MB-435): < 30%; inhibition of growth at 10 µM (SK-MEL-28): < 30%; inhibition of growth at 10 µM [8]: < 30%; inhibition of growth at 10 µM [9]: < 30%; inhibition of growth at 10 µM [10]: < 30%; inhibition of growth at 10 µM [11]: < 30%; inhibition of growth at 10 µM [12]: < 30%; inhibition of growth at 10 µM (A498): < 30%; inhibition of growth at 10 µM [13]: < 30%; inhibition of growth at 10 µM (SN12C): < 30%; inhibition of growth at 10 µM [14]: < 30%; inhibition of growth at 10 µM [15]: < 30%; inhibition of growth at 10 µM [16]: 36%; inhibition of growth at 10 µM [17]: < 30%; inhibition of growth at 10 µM (MCF7): < 30%; inhibition of growth at 10 µM [18]: 34% |
| COc1ccc(Cc2nnc(Nc3ccc(NC(=O)Nc4ccc(C#N)cc4)cc3)c3ccccc23)cc1 | 48 | < 30 | 63 | 47 | 50 | 95 | 36 | 33 | < 30 | < 30 | 40 | 54 | 45 | 37 | 86 | 67 | 43 | 57 | 46 | 35 | inhibition of growth at 10 µM (MDA-MB-435): < 30%; inhibition of growth at 10 µM (SK-MEL-28): 45%; inhibition of growth at 10 µM [8]: < 30%; inhibition of growth at 10 µM [9]: < 30%; inhibition of growth at 10 µM [10]: < 30%; inhibition of growth at 10 µM [11]: < 30%; inhibition of growth at 10 µM [12]: < 30%; inhibition of growth at 10 µM (A498): 54%; inhibition of growth at 10 µM [13]: < 30%; inhibition of growth at 10 µM (SN12C): < 30%; inhibition of growth at 10 µM [14]: < 30%; inhibition of growth at 10 µM [15]: 44%; inhibition of growth at 10 µM [16]: 41%; inhibition of growth at 10 µM [17]: < 30%; inhibition of growth at 10 µM (MCF7): 45%; inhibition of growth at 10 µM [18]: 105% |
